In publication PMC3481545 (Biochemistry, 2012):

Experiments:
[1] = test system: BMP-7-stimulated OC promoter activity in fetal rat calvaria (FRC) cells; assay: Osteocalcin promoter-Luciferase; assay type: cell-based; settings: BMP-7 alone, 6 nM
Procedure, shortened: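 Primary fetal rat calvaria cells were grown in αMEM+10% FBS and transfected with an OC promoter-luciferase plasmid via FuGENE 6 in OPTI medium with 8 U hyaluronidase. After 5 h, fresh medium was added overnight. Cells were then treated 24 h with 6 nM BMP-7, alone or with 20-fold molar excess soluble receptor ECD. Luciferase was read in lysates; mean±SEM of three independent measurements.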

Energy transfer = assay type: binding; settings: value in parenthesis
Procedure, shortened: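 Human receptor ECDs (wild-type, mutants, chimeras) were made as TRX/His-tag fusions in E. coli BL21(DE3), cut with thrombin, and purified by Ni-NTA, gel filtration and C18. Protein was quantified by A280. bis-ANS was diluted from a 10 mM DMF stock into 50 mM Tris-HCl pH 7.5, 150 mM NaCl. Tryptophan was excited at 295 nm, emission read 310–600 nm at 25°C, and K′ derived from energy transfer to bis-ANS, normalized to wild-type.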

[2] = bis-ANS fluorescence titration of receptor ECDs; assay type: binding; settings: value in parenthesis
Procedure, shortened: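 Receptor ECDs were expressed in E. coli as TRX/His-tag fusions, thrombin-cleaved, and purified (Ni-NTA, gel filtration, C18), then quantified by A280. bis-ANS was diluted from a 10 mM DMF stock into 50 mM Tris-HCl pH 7.5, 150 mM NaCl and titrated against fixed protein. Peak fluorescence versus dye concentration was fitted to a Hill equation for apparent K′, normalized to wild-type.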

Molecule	Stimulation of OC promoter activity beyond the empty plasmid control [1] [fold]	Relative K′ of bis-ANS (energy transfer), normalized to wild-type (Energy transfer)	Relative K′ of bis-ANS (Hill Eq.), normalized to wild-type [2]
BMP-7: Bone Morphogenetic Protein ligand provided by Stryker Biotech; BMPR-II ligand (protein) STGSKQRSQNRSKTPKNQEALRMANVAENSSSDQRQACKKHELYVSFRDLGWQDWIIAPEGYAAYYCEGECAFPLNSYMNATNHAIVQTLVHFINPETVPKPCCAPTQLNAISVLYFDDSSNVILKKYRNMVVRACGCH	14		
S107P: BMPR-II ECD naturally occurring single-amino-acid-substitution mutant S107P (protein, left off: TRX, N-terminal, cleaved | His6, C-terminal, state not stated) ASQNQERLCAFKDPYQQDLGIGESRISHENGTILCSKGSTCYGLWEKSKGDINLVKQGCWSHIGDPQECHYEECVVTTTPPPIQNGTYRFCCCSTDLCNVNFTENFPPPDTTPLSPPHSFNRDET		0.9	1.0
Y40Q: BMPR-II ECD single-amino-acid-substitution mutant Y40Q (protein, left off: TRX, N-terminal, cleaved | His6, C-terminal, state not stated) ASQNQERLCAFKDPQQQDLGIGESRISHENGTILCSKGSTCYGLWEKSKGDINLVKQGCWSHIGDPQECHYEECVVTTTPPSIQNGTYRFCCCSTDLCNVNFTENFPPPDTTPLSPPHSFNRDET		1.9	2.4
Y40P: BMPR-II ECD single-amino-acid-substitution mutant Y40P (protein, left off: TRX, N-terminal, cleaved | His6, C-terminal, state not stated) ASQNQERLCAFKDPPQQDLGIGESRISHENGTILCSKGSTCYGLWEKSKGDINLVKQGCWSHIGDPQECHYEECVVTTTPPSIQNGTYRFCCCSTDLCNVNFTENFPPPDTTPLSPPHSFNRDET		1.6	1.8
BMPR-II Wild type: human recombinant BMPR-II receptor extracellular domain (ECD), wild type, expressed in E. coli (protein, left off: TRX, N-terminal, cleaved | His6, C-terminal, state not stated) ASQNQERLCAFKDPYQQDLGIGESRISHENGTILCSKGSTCYGLWEKSKGDINLVKQGCWSHIGDPQECHYEECVVTTTPPSIQNGTYRFCCCSTDLCNVNFTENFPPPDTTPLSPPHSFNRDET		1.0	1.0
G47N: BMPR-II ECD naturally occurring single-amino-acid-substitution mutant G47N (protein, left off: TRX, N-terminal, cleaved | His6, C-terminal, state not stated) ASQNQERLCAFKDPYQQDLGINESRISHENGTILCSKGSTCYGLWEKSKGDINLVKQGCWSHIGDPQECHYEECVVTTTPPSIQNGTYRFCCCSTDLCNVNFTENFPPPDTTPLSPPHSFNRDET		2.3	2.9
Y40R: BMPR-II ECD single-amino-acid-substitution mutant Y40R (protein, left off: TRX, N-terminal, cleaved | His6, C-terminal, state not stated) ASQNQERLCAFKDPRQQDLGIGESRISHENGTILCSKGSTCYGLWEKSKGDINLVKQGCWSHIGDPQECHYEECVVTTTPPSIQNGTYRFCCCSTDLCNVNFTENFPPPDTTPLSPPHSFNRDET		0.9	1.1
Y40G: BMPR-II ECD single-amino-acid-substitution mutant Y40G (protein, left off: TRX, N-terminal, cleaved | His6, C-terminal, state not stated) ASQNQERLCAFKDPGQQDLGIGESRISHENGTILCSKGSTCYGLWEKSKGDINLVKQGCWSHIGDPQECHYEECVVTTTPPSIQNGTYRFCCCSTDLCNVNFTENFPPPDTTPLSPPHSFNRDET		0.6	0.3
ActR-IIB Wild type: human recombinant ActR-IIB receptor extracellular domain (ECD), wild type, expressed in E. coli (protein, UniProt Q13705 19-137, looked up, extracellular domain) extracellular domain: SGRGEAETRECIYYNANWELERTNQSGLERCEGEQDKRLHCYASWRNSSGTIELVKKGCWLDDFNCYDRQECVATEENPQVYFCCCEGNFCNERFTHLPEAGGPEVTYEPPPTAPTLLT		1.0	1.0
